The source made the active and inactive calls. No cut-off for these calls is given here.
How the values were obtained:
SW480 [1] = assay: Anticancer activity against human SW480 cells expressing GPR120 assessed as inhibition of cell viability measured after 24 hrs by alamar blue assay; format: functional, cell-based; details: SW480, 24 h
In short: (§1)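 SW480 seeded 10,000, 5,000 or 2500 cells/well for 24, 48 or 72 h exposure; 9 serial dilutions 100 to 0.39 μM in 0.5% DMSO medium, not replenished during treatment. Read by 6% alamar blue, 3 h, ex 560/em 590 nm. 50% DMSO defined 0%, 0.5% DMSO 100%; IC50 by non-linear regression. 5 replicates, three experiments.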

SW480 [2] = assay: Anticancer activity against human SW480 cells expressing GPR120 assessed as inhibition of cell viability at 100 uM measured after 72 hrs by alamar blue assay relative to control; format: functional
In short: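 SW480 in RPMI1640 + 10% FBS, 37 °C, 5% CO2; seeded 2500 cells/well, exposed 72 h to 100, 10, 1 μM in 0.5% DMSO medium. Medium then replaced by 6% alamar blue, 3 h, fluorescence ex 560/em 590 nm. Six replicates, mean ± SE; viability set relative to vehicle (0.5% DMSO) control.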

SW480 [3] = assay: Anticancer activity against human SW480 cells expressing GPR120 assessed as inhibition of cell viability measured after 48 hrs by alamar blue assay; format: functional, cell-based; details: SW480, 48 h; in short: as §1
SW480 [4] = assay: Anticancer activity against human SW480 cells expressing GPR120 assessed as inhibition of cell viability measured after 72 hrs by alamar blue assay; format: functional, cell-based; in short: as §1
SW480 [5] = assay: Anticancer activity against human SW480 cells transfected with scrambled siRNA assessed as inhibition of cell viability 5 uM measured after 24 hrs by alamar blue assay; format: functional, cell-based
In short: (§2)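 SW480 seeded overnight, transfected with 50 nM human GPR120 27mer siRNA duplex or universal scrambled siRNA duplex (siTran 2.0). Harvested 24 h post-transfection, then exposed to 5 μM, 24 h. Viability read by alamar blue (6%, 3 h, ex 560/em 590 nm). Five replicates, mean ± SE; two-way ANOVA with Tukey test.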

SW480 [6] = assay: Anticancer activity against human SW480 cells transfected with GPR120 siRNA assessed as inhibition of cell viability 5 uM measured after 24 hrs by alamar blue assay; format: functional, cell-based; in short: as §2

Structure (SMILES)	IC50 (SW480 [1])	IC50 (SW480 [3])	inhibition at 100 µM (SW480 [2])	Activity (SW480 [4])	Activity (SW480 [5])	Activity (SW480 [6])
O=C(CSc1nc2c(c(=O)n1CCc1ccccc1)C1(CCCC1)Cc1ccccc1-2)c1ccc(Cl)cc1	68.9 µM	–	–	–	–	–
O=C1c2cc(S(=O)(=O)Nc3cccc4ccccc34)ccc2-c2ccc(S(=O)(=O)Nc3cccc4ccccc34)cc21	26.6 µM	50 µM	> 90%	Active	–	–
O=C(CSc1nc2c(c(=O)n1C1CCCC1)C1(CCCC1)Cc1ccccc1-2)c1ccc(Cl)cc1	24.3 µM	–	–	–	–	–
COc1ccc(-n2c(SCC(=O)c3ccc(Cl)cc3)nc3c(c2=O)C2(CCCC2)Cc2ccccc2-3)cc1	6.79 µM	–	–	–	Active	Active
Cc1ccc(-n2c(SCC(=O)c3ccc(Br)cc3)nc3c(c2=O)C2(CCCC2)Cc2ccccc2-3)cc1	25.5 µM	–	–	–	–	–

Continued by falling IC50 (SW480 [1]), values first:

IC50 (SW480 [1])	IC50 (SW480 [3])	Structure (SMILES)	inhibition at 100 µM (SW480 [2])	Activity (SW480 [4])	Activity (SW480 [5])	Activity (SW480 [6])
23.2 µM	50 µM	Cc1ccc(-n2c(SCC(=O)c3ccccc3)nc3c(c2=O)C2(CCCC2)Cc2ccccc2-3)cc1	> 90%	Active	–	–
22.9 µM	–	Cn1c(SCC(=O)c2ccc(Cl)cc2)nc2c(c1=O)C1(CCCC1)Cc1ccccc1-2	–	–	–	–
5.89 µM	–	O=C(CSc1nc2c(c(=O)n1-c1ccccc1)C1(CCCC1)Cc1ccccc1-2)c1ccc(Cl)cc1	–	–	Active	inactive

— ChEMBL document CHEMBL4673277, “In silico and in vitro screening for potential anticancer candidates targeting GPR120” (Bioorg Med Chem Lett, 2021)
